Screens deposited in PubChem by several laboratories.
In the library only some 2.1% were active in any assay of this set; here they are far more common.
Autophagy HCS = modulators of autophagy. 190,000 tested, 0.98% active. AID 463193. calls only at 10 µM (by protocol). MEF GFP-LC3 puncta imaging; test concentration mostly 10 µM;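 active = percentage of spot-positive cells more than 3 SD above its plate mean, without a fluorescence outlier flag or 80% toxicity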;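 also: spot-positive cell cutoff set from DMSO-treated cells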
Insulin prom inh = TRM-6 insulin promoter activity inhibition; 130,000 tested, 0.9% active; inhibition, % at 2 µM; AID 1273; TRM-6 cells (human fetal islet line), insulin promoter-eGFP reporter, imaging; reporter expression induced with tamoxifen;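 active = inhibition above the mean plus 3 SD, with well images judged a real hit on visual review, cut at about 60% in these data, passing the limit was not always enough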
Insulin prom up = MIN6 insulin promoter up-regulation | MIN6 insulin promoter-GFP reporter, high-content imaging; stronger effect = higher value | z-score at 5 µM | 190,000 tested, 0.3% active;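 active = z-score above 3 at 5 µM with at least 500 cells counted in the well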
RBBP9 inhibitor = human RBBP9 hydrolase inhibition. O75884. recombinant RBBP9, FP-Rh probe fluorescence polarization. inhibition, % at 7.94 µM. 220,000 tested, 0.2% active. AID 1515;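 active = inhibition above the campaign mean of all tested compounds plus 3 SD, cut at about 14% in these data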;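 also: plate controls were DMSO wells with RBBP9 for no effect and wells lacking RBBP9 protein for full effect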
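System: RBBP9 protein / Quantity: 2.5 µM RBBP9 dispensing solution, before mixing / Also added: Serine-hydrolase probe FP-Rh, 375 nM pre-mixing / Dosing: 7.94 µM single dose, 0.794% DMSO / Timing: enzyme-compound preincubation 30 min, then probe labeling 45 min, 25 °C / Signal: FP readout at 525/598 nm / Controls: DMSO-treated enzyme wells and wells lacking RBBP9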
Arbovirus inh = antivirals against arbovirus infection; arbovirus infection cell-based antiviral screen; inhibition, % at 10 µM; 200,000 tested, 0.37% active; AID 1251; in the data active = inhibition above about 30%
PKD1 inh = blocks activity of human protein kinase D1; inhibition, % (concentration not given with the values); AID 797; PKD1 kinase fluorescence polarization assay; Q15139; 200,000 tested, 0.056% active; in the data active = inhibition above about 50%
Target sequence (Q15139 whole entry, looked up): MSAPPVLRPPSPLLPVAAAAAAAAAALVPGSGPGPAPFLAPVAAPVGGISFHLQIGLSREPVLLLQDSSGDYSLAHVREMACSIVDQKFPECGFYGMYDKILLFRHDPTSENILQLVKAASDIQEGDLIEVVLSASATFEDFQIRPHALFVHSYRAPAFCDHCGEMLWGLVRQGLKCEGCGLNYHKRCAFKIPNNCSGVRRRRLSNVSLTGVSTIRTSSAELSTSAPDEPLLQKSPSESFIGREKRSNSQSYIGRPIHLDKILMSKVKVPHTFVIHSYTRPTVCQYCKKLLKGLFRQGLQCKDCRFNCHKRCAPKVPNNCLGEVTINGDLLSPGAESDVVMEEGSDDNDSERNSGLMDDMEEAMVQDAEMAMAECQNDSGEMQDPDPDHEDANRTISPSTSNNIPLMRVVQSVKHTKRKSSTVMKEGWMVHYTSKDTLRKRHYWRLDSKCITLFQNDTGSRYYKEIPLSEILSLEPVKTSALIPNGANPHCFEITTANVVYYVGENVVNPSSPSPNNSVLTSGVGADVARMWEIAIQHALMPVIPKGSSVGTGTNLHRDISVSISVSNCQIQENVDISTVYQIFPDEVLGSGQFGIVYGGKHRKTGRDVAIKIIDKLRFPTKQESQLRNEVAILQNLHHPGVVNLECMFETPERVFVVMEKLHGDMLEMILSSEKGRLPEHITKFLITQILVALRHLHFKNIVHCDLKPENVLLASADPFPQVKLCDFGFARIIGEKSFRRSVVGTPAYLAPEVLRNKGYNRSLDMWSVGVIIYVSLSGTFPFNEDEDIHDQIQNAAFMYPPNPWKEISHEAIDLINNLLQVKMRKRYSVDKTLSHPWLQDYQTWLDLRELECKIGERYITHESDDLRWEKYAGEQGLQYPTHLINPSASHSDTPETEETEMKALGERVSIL
RBBP9 inh conf = confirmation of human RBBP9 inhibitors; 410 tested, 36% active; recombinant RBBP9, FP-Rh probe fluorescence polarization; inhibition, % at 7.94 µM; shares compounds with RBBP9 inhibitor;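 active = inhibition above the hit cutoff derived for the primary screen, cut at about 15% in these data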;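 also: 0% = RBBP9 with DMSO and 100% = wells lacking RBBP9 protein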
* hit, by the source's call; i = inactive; . = no result given; + = active, no number.

SMILES	Autophagy HCS	Insulin prom inh	Insulin prom up	RBBP9 inhibitor	Arbovirus inh	PKD1 inh	RBBP9 inh conf
CCOC(=O)C(C(C)=O)c1c(Br)c(O)c(O)c2c(C(=O)c3ccc(C)cc3)coc12 (stereo not given)	i	.	-8	24*	-37	-5	17*
CCCCNC(=S)N(C)/N=C/c1c(F)c(F)c(F)c(F)c1F	i	0	-0.06	-4	-15	-7	.
CCCCOc1[nH]c2nc(-c3ccco3)n(Cc3ccco3)c(=N)c2c1C#N	i	.	-0.6	18*	-10	-12	11
Cn1c(SCC(=O)N2CCCCC2)nnc1-c1ccc(S(=O)(=O)N2CCOCC2)cc1	i	-29	0.56	1	2	-16	.
CCOc1ccc(NC(=O)c2sc(N3CCOCC3)nc2-c2ccccc2)cc1	i	6	-0.35	-7	11	3	.
Cc1occc1C(=O)NC(C)C1CCCO1 (stereo not given)	i	23	.	-2	4	-2	.
CC1CCCC(C)N1C(=O)COC(=O)C(Cc1ccccc1)NC(=O)c1cccs1 (stereo not given)	i	-158	1.1	16*	2	-1	0
O=Nc1c(-c2cccc([N+](=O)[O-])c2)nc2ncccn12	.	.	-1	21*	.	.	24*
O=C1CCC(=O)N1c1ccc(-c2nc3sc4c(c3c(=O)o2)CCC4)cc1	.	.	-0.11	15*	.	.	10
O=S(c1ccsc1)c1ccsc1	i	16	0.6	5	2	-8	.
CC(=O)c1ccc(N=Nc2ccc(C)cc2)cc1	i	.	-0.6	-9	-10	-2	.
CSc1nnc(CCCCCCCCc2nnc(SC)o2)o1	.	.	-0.47	16*	.	.	3
CCN(CC(=O)Nc1ccc2c(c1)OC(F)(F)O2)Cc1nc2ccccc2c(=O)[nH]1	i	46	.	1	5	2	.
CCOC(=O)c1cc(-c2ccccc2)n(CCC(=O)NC(C)CC)c1C (stereo not given)	i	-16	-0.07	-4	-15	11	.
Cc1nn(C(C)C(=O)O)c(=O)c2ccccc12 (stereo not given)	i	.	.	18*	3	6	5
COC(=O)c1c(NC(=O)c2ccc(C)cc2)csc1C	.	.	-0.19	1	.	.	.
Nc1nc(SCC(=O)N2CCCCCC2)[nH]c(=O)c1NC(=O)c1ccco1	i	.	0.18	15*	-1	0	64*
COc1cc(/C=C/c2ccc3c(Br)cc(Br)c(O)c3n2)ccc1O	.	.	-2.7	17*	.	.	47*
Cc1cc(NC(=O)CSc2ccc3nnc(-c4ccccn4)n3n2)no1	i	.	0.33	1	5	-16	.
NC(N)=N/N=C/c1ccc(OCc2ccc(Cl)cc2)cc1	i	16	-1.5	19*	-30	7	6
O=C(CSCc1ccc(F)cc1)Nc1nc2c(s1)CCCC2	i	-33	-0.92	4	1	6	.
CC1(C)CC(=O)C(C=NCCN2CCN(C(=O)c3ccc(F)cc3)CC2)=C(O)C1	i	.	.	15*	1	-7	8
O=C(Cc1cccs1)Nc1ccccc1NC(=O)Cc1cccs1	i	0	.	15*	-4	-18	12
COc1ccc2ccccc2c1CN1CCCC(CO)C1 (stereo not given)	i	13	0.38	3	1	0	.
COc1ccc(OCc2nn3c(-c4ccccn4)nnc3s2)cc1	i	19	-0.46	15*	6	3	1
SMILES	Autophagy HCS	Insulin prom inh	Insulin prom up	RBBP9 inhibitor	Arbovirus inh	PKD1 inh	RBBP9 inh conf
COc1ccc2c(CC(=O)OCC(=O)Nc3cc(C)c(C)cc3[N+](=O)[O-])coc2c1	i	0	-0.15	-2	6	-3	.
CCCc1cn(S(=O)(=O)c2ccc(OC)cc2OC)nc1N	i	67	0.31	-3	-2	-14	.
O=C(Nc1nnc(SCc2cccc3ccccc23)s1)C1COc2ccccc2O1 (stereo not given)	i	.	-0.45	-7	20	-3	.
Oc1ccc(-c2cnns2)c(O)c1	i	-43	0.68	41*	1	6	56*
CCN1CCN(C(=O)C2(NC(=O)Nc3ccccc3Cl)CCCCC2)CC1	i	15	.	16*	6	6	2
CCc1ccc(OCC(=O)Nc2ccc(-c3nc4ccccc4o3)c(O)c2)cc1	i	-84	0.22	-5	-1	3	.
CCN(CC)C(=O)CSc1nc2ncccc2[nH]1	i	35	0.96	-11	3	10	.
CC1(C)OC(C)(C)/C(=C/Nc2ccc(O)cc2)C1=O	i	19	0.08	20*	-16	-10	9
Cc1cc(O)c(-c2cc(O)c(C)cc2O)cc1O	.	.	0	47*	.	.	73*
Cc1ccc(/C=C2\SC(=S)N(/N=C/c3cc([N+](=O)[O-])ccc3O)C2=O)o1	i	17	-0.26	15*	-3	0	23*
COc1ccc(-c2cc3ccccc3n2CC(O)CN2CCCCC2)cc1 (stereo not given)	.	.	-1.4	-7	.	.	.
CCCCNc1c2c3c(cccc3n(C)c1=O)C(=O)c1ccccc1-2	i	-433	.	24*	-21	32	30*
COc1ccccc1NC(=O)N1c2ccccc2NC(=O)CC1C (stereo not given)	.	.	0.2	-5	.	.	.
CC1=CC(C)(C)N(S(=O)(=O)c2ccc(C)cc2)c2cc(C)ccc21	+	-28	.	21*	-27	-1	9
Cn1c(C(=O)N2CCN(Cc3ccc4c(c3)OCO4)CC2)cc2sccc21	i	27	.	4	-1	-8	.
Oc1ccc(NC(=S)N=Nc2c(O)[nH]c3ccccc23)cc1	i	-16	-2.3	16*	-14	-2	19*
COC(=O)c1ccccc1NCCO	.	.	-0.04	-4	.	.	.
Cc1ccccc1NC(=O)c1sc2nc3c(c(-c4ccco4)c2c1N)CCCC3	i	.	0.6	15*	1	1	7
COc1ccc(C(=O)c2ccc(N(C)C)cc2)c(OC)c1	i	-127	0	-3	-19	-12	.
CCN(CC)S(=O)(=O)c1ccc(C(=O)/C=C/c2ccc(-c3ccc([N+](=O)[O-])cc3)o2)cc1	.	.	1.2	1	.	.	.
O=C(Nc1ccc(OCC(F)(F)C(F)F)c(C(F)(F)F)c1)c1ccc(Cl)cc1	i	4	.	-26	.	-5	.
CC(=O)NC(=S)Nc1cccc([N+](=O)[O-])c1	i	.	-0.61	17*	0	-3	1
COC(=O)c1cc(NC(=S)N2CCN(C(=O)C3CCCO3)CC2)cc(C(=O)OC)c1 (stereo not given)	i	.	-0.07	21*	-2	-7	3
CCN1CCN(C(c2ccccc2)c2nnnn2CCc2ccc(OC)c(OC)c2)CC1 (stereo not given)	i	13	-0.71	-8	10	-5	.
Cc1c(O)ccc(/C(Cc2ccc3ccccc3n2)=N\O)c1O	i	2	-0.32	41*	6	-7	47*
Cc1nc(Nc2ccc3c(c2)OCCO3)c2oc3ccccc3c2n1	i	67	-0.48	-7	-7	9	.
CN(C)S(=O)(=O)c1cccc(NC(=S)Nc2cccc3cnccc23)c1	.	.	-0.65	19*	.	.	7
O=C(Nc1ccc(Nc2ccccc2)cc1)c1ccc(Br)o1	i	6	-0.68	-4	-32	-13	.
